# Only some compounds are listed: those with a hit (about 3.9% of all), similar ones and a draw of the others.
# TIM10 inh: TIM10 yeast growth inhibition. inhibition, % at 10 µM. S. cerevisiae TIM10 strain growth, BacTiter-Glo luminescence, 24 h. 1.4% of 330,000 active. AID 463195;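 active means inhibition of 40% or more at the single tested concentration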;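 further: wild-type TIM10 isogenic control strain grown at permissive 25 °C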
# tim23-1 inh: tim23-1 yeast growth inhibition; inhibition, % at 20 µM; 1.3% of 330,000 active; S. cerevisiae tim23-1 growth, BacTiter-Glo luminescence, 24 h;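 active means growth inhibition of the mutant yeast at or above 50%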;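 further: temperature-sensitive mutant grown at 25 °C; plate controls were DMSO-treated mutant yeast for no effect and medium wells lacking yeast for full effect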
# XBP1 UPR activ: activators of adaptive arm of unfolded protein response (XBP1); CHO-XBP1 luciferase reporter, IRE1-XBP1 UPR activation, luminescence; percent of tunicamycin response, DMSO as zero; 0.33% of 330,000 active; activation, % at 20 µM;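 active means versus positive control, 20 µM dose yields 30% or more activation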;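 further: 100% = tunicamycin at 10 µg/mL and 0% = DMSO only wells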
#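 Material: CHO cell line with stable XBP1 luciferase reporter; schedule: 16-18 h cell attachment at 37 °C, then 6 h compound exposure; signal: glow luminescence from Steady-Glo reagent; medium: serum-containing F12 medium, 10% FBS; benchmarks: tunicamycin 10 µg/mL and vehicle-only wells; read-out: percent activation relative to tunicamycin reference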
# tim10-1 inh: inhibits growth of tim10-1 mutant yeast | inhibition, % at 20 µM | S. cerevisiae tim10-1 ts strain growth, BacTiter-Glo, 24 h | 2.2% of 330,000 active | AID 463190;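 active means inhibition of at least 40%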;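 further: mutant grown at 25 °C; 0% = DMSO wells with yeast and 100% = wells holding no yeast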
# UPR CHOP act: apoptotic UPR (CHOP) activation. AID 449763. 0.34% of 330,000 active. activation, % at 10 µM. CHO-CHOP luciferase reporter, luminescence; percent of tunicamycin response over DMSO baseline;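 active means at 10 µM dose, activation of 40% or more, normalized to positive control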;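 further: 100% = tunicamycin at 10 µg/mL and 0% = DMSO alone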
#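 Assay system: CHO-CHOP cells, stable luciferase reporter of PERK-eIF2a-CHOP signalling / Buffer or medium: F12 plus 10% serum / Compound dosing: one dose, 10 µM in 0.5% DMSO / Times: 6 h compound treatment, 37 °C / Technique: luciferase luminescence / Read-out: % reporter activation, DMSO baseline versus tunicamycin full activation / Benchmarks: tunicamycin and DMSO controls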
# tim10-1 confirm: confirmation of tim10-1 mutant yeast growth inhibitors | inhibition, % at 20 µM | S. cerevisiae tim10-1 ts strain growth, BacTiter-Glo, 24 h | shares compounds with tim10-1 inh | 56% of 7,400 active;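 active means inhibition of yeast growth at or above a set limit in either of two repeat tests at 20 µM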;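 further: tim10-1 mutant grown at permissive 25 °C to find synthetic lethal compounds; 0% = DMSO yeast wells and 100% = medium wells without yeast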
# tim10 confirm: confirmation of TIM10 yeast growth inhibitors; shares compounds with TIM10 inh; S. cerevisiae tim10 strain growth, BacTiter-Glo luminescence, 24 h; inhibition, % at 10 µM; 63% of 4,600 active; AID 463215;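 active means inhibition of yeast growth at or above a set limit in either of two replicates at 10 µM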;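 further: this counterscreen used the strain with wild-type TIM10; 0% = yeast with DMSO and 100% = medium wells lacking yeast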
# tim23-1 confirm: tim23-1 yeast growth inhibition, confirmed. shares compounds with tim23-1 inh. inhibition, % at 20 µM. AID 463218. 83% of 4,400 active. S. cerevisiae tim23-1 growth, BacTiter-Glo luminescence, 24 h;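 active means inhibition above about 39% in either of two replicate wells at 20 µM, limit read from the data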;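 further: temperature-sensitive tim23-1 mutant grown at 25 °C; 0% = DMSO wells with yeast and 100% = medium wells without yeast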
# An asterisk follows results filed as active; x = no result shown.
SMILES,TIM10 inh,tim23-1 inh,XBP1 UPR activ,tim10-1 inh,UPR CHOP act,tim10-1 confirm,tim10 confirm,tim23-1 confirm
O=C(Nc1nc2c(Br)cccc2s1)C1CC1,20,80*,1,46*,2,36*,x,76*
CCn1c(/C=C\c2ccccc2C)nc2ccccc2c1=O,21,19,8,26,2,x,x,x
Cc1cccc2c1NC(=O)C21N2CCCC2C(C(=O)c2ccc3ccccc3c2)C12C(=O)Nc1ccccc12 (centres undefined),43*,51*,-1,46*,0,71*,66*,57*
COc1ccccc1C/C(N)=N/OC(=O)/C=C/c1ccccc1,83*,75*,1,53*,1,33*,83*,76*
CN(CC(=O)Nc1ccc(N2CCOCC2)cc1)C(=O)CCc1cc(C(C)(C)C)c(O)c(C(C)(C)C)c1,9,5,-1,22,4,x,x,x
CC1CCCC(NC(=O)CN(C)CC(=O)Nc2ccc(F)cc2)C1C (centres undefined),6,12,2,11,-1,x,x,x
CCOC(=O)C1=C(C)N=C2SC(C(=O)OC)=CC(=O)N2C1c1cccc(OC)c1 (centres undefined),11,20,-2,13,-1,x,x,x
O=C(CN1CCN(S(=O)(=O)c2ccc(Br)cc2)CC1)Nc1ccc2c(c1)OCCO2,-20,16,-1,7,0,x,x,x
COc1ccc(/C(N)=N/OC(=O)CC2CCCCC2)cc1,66*,57*,4,59*,6,64*,38*,54*
O=C(NCCC1=CCCCC1)c1c(O)nc2sccn2c1=O,36,75*,6,42*,2,1,x,62*
COc1ccc(CCN2CC(C(=O)NCCCn3nc(C)cc3C)CCC2=O)cc1 (centres undefined),6,-16,-2,-8,2,x,x,x
Cc1ccccc1NC(=O)/C(C#N)=C/c1ccccc1C(F)(F)F,56*,56*,10,58*,5,56*,5,58*
COc1cc(Br)c(CN2C(=O)NC3(CCCCCC3)C2=O)cc1OC,6,15,-6,26,1,x,x,x
Cc1ccccc1/C=C1\C(=O)Nc2ccc(F)cc21,26,53*,1,44*,-1,38*,x,61*
O=C(COc1cccc(NC(=O)c2cccs2)c1)c1ccc(F)cc1,62*,53*,-1,46*,3,40*,-16,76*
COc1cccc(N2CC(NC(=O)C(=O)c3c[nH]c4ccccc34)CC2=O)c1 (centres undefined),11,18,-1,13,2,x,x,x
Cc1nc2c(ccc3nc(NC(=O)c4ccc(S(=O)(=O)N(C)C)cc4)sc32)s1,6,5,8,8,4,x,x,x
COc1cccc2nc3cc(C)c(C)cc3nc12,43*,50*,-7,64*,-2,53*,33*,54*
O=[N+]([O-])c1cc(Br)c(OCc2nnc(-c3ccccc3)o2)c(Br)c1,14,6,-2,7,4,x,x,x
CCCCn1c(N)c(N(CC(C)C)C(=O)C2CCN(c3ncnc4sc(C)c(C)c34)CC2)c(=O)[nH]c1=O,3,6,-2,5,2,x,x,x
O=C(/C=C/c1ccc(O)c([N+](=O)[O-])c1)c1ccc2ccccc2c1,0,11,6,12,5,x,x,x
O/N=C(\c1ccc(Cl)cc1)c1cc2ccccc2o1,53*,67*,1,46*,1,67*,60*,64*
O=C1c2ccc([N+](=O)[O-])cc2S(=O)(=O)N1Cc1ccccc1,53*,76*,6,72*,24,69*,43*,86*
Cc1occc1C(=O)N/N=C/c1ccc(-c2ccccc2)cc1,43*,63*,-9,59*,1,56*,41*,57*
O=C(CN1CCN(S(=O)(=O)c2ccc(F)cc2)CC1)c1ccc(O)c(O)c1,21,5,27,-8,10,x,x,x
O=C(Cc1c(F)cccc1Cl)Nc1nc2ccccc2s1,48*,55*,-1,43*,5,30*,34*,63*
